Test results published in ChEMBL document CHEMBL1125029, “Chemical and biochemical studies of 2-propynylpyrrolidine derivatives. Restricted-rotation analogues of N-methyl-N-(1-methyl-4-pyrrolidino-2-butynyl)acetamide (BM-5)” (J Med Chem, 1990).

Legend:
[1] = target: Muscarinic acetylcholine receptor; experiment: Binding activity to muscarinic acetylcholine receptor in rat heart, assayed using [3H]QNB as a radioligand in the presence of Gpp(NH)p.
Summary of the method: (§1)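 Male Wistar rat heart ventricles flushed, minced, Polytron-homogenized in 10 mM Na/K phosphate pH 7.4, spun 48000 g 15 min 4 °C, resuspended, gauze-filtered, diluted 1:750, 0.15-0.2 mg protein/2.0 mL. 10 μM Gpp(NH)p added to homogenate for line 3. Competitor 10^-12 to 10^-3 M. 10 μM atropine nonspecific. Filtration, scintillation counting. Ki from one-site fit.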

[2] = target: Muscarinic acetylcholine receptor; experiment: Binding activity to muscarinic acetylcholine receptor in rat heart, assayed using [3H]-QNB as a radioligand.; summary of the method: as §1
[3] = target: T1, Muscarinic acetylcholine receptor M2 (Rattus norvegicus) (UniProt P10980); experiment: Muscarinic 2 receptor agonistic activity was determined as the selectivity ratio of Ki against [3H]QNB+ Gpp(NH)p to that of [3H]QNB; type: functional
T1 sequence (whole entry): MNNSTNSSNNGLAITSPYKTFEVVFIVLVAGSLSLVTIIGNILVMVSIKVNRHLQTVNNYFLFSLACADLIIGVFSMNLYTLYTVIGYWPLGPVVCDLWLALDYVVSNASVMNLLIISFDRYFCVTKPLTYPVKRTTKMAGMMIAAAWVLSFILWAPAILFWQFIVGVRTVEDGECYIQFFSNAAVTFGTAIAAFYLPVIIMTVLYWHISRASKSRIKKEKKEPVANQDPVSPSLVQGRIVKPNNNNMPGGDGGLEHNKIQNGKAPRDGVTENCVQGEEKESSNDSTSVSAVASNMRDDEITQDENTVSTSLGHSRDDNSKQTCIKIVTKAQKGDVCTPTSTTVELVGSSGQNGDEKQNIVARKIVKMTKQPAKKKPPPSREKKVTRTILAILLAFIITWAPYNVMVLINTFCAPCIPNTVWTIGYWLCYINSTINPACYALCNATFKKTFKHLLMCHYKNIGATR

[4] = target: T2, Muscarinic acetylcholine receptor M1 (Rattus norvegicus) (UniProt P08482); experiment: Muscarinic 1 receptor agonistic activity as the selectivity ratio of Ki against [3H]-QNB+ Gpp(NH)p to that of [3H]PZ; type: functional
T2 sequence (whole entry): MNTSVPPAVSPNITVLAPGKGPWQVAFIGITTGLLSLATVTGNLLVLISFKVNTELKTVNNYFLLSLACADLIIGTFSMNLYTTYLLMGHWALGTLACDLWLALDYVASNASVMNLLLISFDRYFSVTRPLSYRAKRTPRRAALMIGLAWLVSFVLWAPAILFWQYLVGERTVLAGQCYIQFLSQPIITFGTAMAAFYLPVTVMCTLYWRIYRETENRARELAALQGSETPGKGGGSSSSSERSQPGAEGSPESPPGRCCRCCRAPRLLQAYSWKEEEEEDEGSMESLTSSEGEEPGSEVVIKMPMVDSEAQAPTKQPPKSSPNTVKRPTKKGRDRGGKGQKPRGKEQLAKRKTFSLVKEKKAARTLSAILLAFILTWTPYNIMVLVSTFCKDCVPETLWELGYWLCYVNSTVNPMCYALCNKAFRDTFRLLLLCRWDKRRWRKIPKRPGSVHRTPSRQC

[5] = target: Muscarinic acetylcholine receptor; experiment: Binding activity to the muscarinic acetylcholine receptor in rat cortex, assayed using [3H]CD as a radioligand.; type: tissue-based
Summary of the method: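 Male Wistar rat cerebral cortex homogenate in 10 mM Na/K phosphate pH 7.4, diluted 1:300 (wet wt/v), ~0.75 mg protein per 2.0 mL. 1 nM radioligand (55.5 Ci/mmol), prepared fresh in buffer. Competitor 10^-12 to 10^-3 M. Nonspecific binding with 10 μM atropine. Rapid filtration on PEI-treated filters, scintillation counting. Apparent Ki by one-site competitive nonlinear regression.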

[6] = target: T2, Muscarinic acetylcholine receptor M1 (Rattus norvegicus); experiment: Muscarinic 1 receptor agonistic activity as the selectivity ratio of Ki against [3H]-QNB to that of [3H]PZ; type: functional
[7] = target: Muscarinic acetylcholine receptor; experiment: Binding activity to the muscarinic acetylcholine receptor in rat cortex, assayed using [3H]PZ as a radioligand.; type: tissue-based
Summary of the method: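 Rat (male Wistar, 200-250 g) cortex homogenized in ice-cold Na/K phosphate buffer pH 7.4, diluted 1:400, ~0.55 mg protein per 2.0 mL. 0.1 nM radioligand (84.1 Ci/mmol), made fresh just before use. Unlabeled competitor at final 10^-12 to 10^-3 M. 10 μM atropine for nonspecific. Filtered, counted by liquid scintillation. One-site competitive fit gives apparent Ki.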

[8] = target: Muscarinic acetylcholine receptor; experiment: Binding activity against Muscarinic acetylcholine receptor in rat cortex, using [3H]QNB as a radioligand.; type: tissue-based
Summary of the method: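 Radioligand 250 pM (30.0 Ci/mmol). Competitor at final 10^-12 to 10^-3 M. 10 μM atropine defines nonspecific binding. Filtration on PEI-soaked GF/B filters, scintillation counting. Apparent Ki from one-site competitive nonlinear fit.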

[9] = target: Muscarinic receptor M1 and M2 (Rattus norvegicus) (UniProt P08482+P10980); experiment: The agonist ratio as the ratio of Ki against [3H]QNB to that of [3H]-CD; type: functional

Ki [1] [µM] | Ki [2] [µM] | Ratio [3] | Ratio [4] | Ki [5] [µM] | Ratio [6] | Ki [7] [µM] | Ki [8] [µM] | Ratio [9] | SMILES
2.08 | 1.55 | 1.3 | 0.9 | 5.67 | 0.7 | 2.22 | 2.8 | 0.5 | C(#C[C@@H]1CCCN1)CN1CCCC1.Cl.Cl
77 | 7.62 | 10 | 62 | 4.88 | 6.2 | 1.23 | 4.59 | 1 | O=CN1CCC[C@H]1C#CCN1CCCC1
